Experimental data as given in ChEMBL document CHEMBL3286353, “Optimization of small-molecule inhibitors of influenza virus polymerase: from thiophene-3-carboxamide to polyamido scaffolds” (J Med Chem, 2014).
Values after ≈ are worked out from the molar mass of the structure shown. Active and inactive are the calls of the source. The rule behind the calls is not given here.

Assays:
[1] = Cytotoxicity against MDCK cells after 48 hrs by MTT assay; type: cell-based, Canis lupus familiaris; settings: dog
Summary of the method: (§1)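 MTT assay. HEK 293T or MDCK cells (2×10^4 per well) were cultured at 37 °C in DMEM with serially diluted compounds (250 to 1.9 μM), for 24 h (293T) or 48 h (MDCK). MTT (5 mg/ml stock) was then added for 4 h, cells were lysed and incubated 3 h more, and absorbance was read at 620 nm. CC50 is the concentration cutting viability 50%, mean ± SD of ≥3 independent experiments in duplicate.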

[2] = Cytotoxicity against human HEK293T cells after 24 hrs by MTT assay; type: cell-based, HEK-293T; summary of the method: as §1
[3] = Inhibition of Influenza A virus GST-tagged PB1 (1 to 25) expressed in Escherichia coli binding to Influenza A virus 6His-tagged PA (239 to 716) expressed in Escherichia coli BL21(DE3) by ELISA
Summary of the method: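 Plates coated with 400 ng purified E. coli-expressed 6His-PA(239-716) for 3 h at 37 °C, then blocked with 2% BSA/PBS for 1 h at 37 °C. GST-PB1(1-25) (200 ng; GST alone as control) was added with compound at 10, 50, 100 or 200 μM and incubated overnight at room temperature. Detection used HRP anti-GST mAb (1:3000) and TMB at 450 nm, with DMSO set as 100%. IC50 is mean ± SD, ≥3 experiments in duplicate.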

[4] = Inhibition of Influenza A virus (A/Solomon Islands/3/2006(H1N1)) infected in MDCK cells after 48 hrs by plaque reduction assay; type: functional, cell-based
Summary of the method: (§2)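 Confluent MDCK monolayers in 12-well plates were infected with about 40 PFU/well in DMEM with 1 µg/ml TPCK-trypsin and 0.14% BSA, with compound or DMSO, for 1 h at 37 °C. Overlay was serum-free medium with trypsin, BSA, 1.2% Avicel and compound. After 48 h, cells were fixed with 4% formaldehyde, stained with 0.1% toluidine blue and plaques counted, with DMSO set as 100%. EC50 is mean ± SD, ≥3 experiments in duplicate.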

[5] = Inhibition of Influenza A virus (A/Parma/24/2009(H1N1)) infected in MDCK cells after 48 hrs by plaque reduction assay; type: functional, cell-based; summary of the method: as §2
[6] = system: Influenza A virus; assay: Inhibition of Influenza A virus A/Padova/30/11(H1N1) infected in MDCK cells after 48 hrs by plaque reduction assay; type: functional, organism-based; summary of the method: as §2
[7] = system: Influenza A virus; assay: Inhibition of Influenza A virus A/[…]/67/05(H3N2) infected in MDCK cells after 48 hrs by plaque reduction assay; type: functional, organism-based; summary of the method: as §2
[8] = system: Influenza B virus; assay: Inhibition of Influenza B virus (B/Malaysia/2506/2004) infected in MDCK cells after 48 hrs by plaque reduction assay; type: functional, cell-based; settings: B/Malaysia/2506/2004, MDCK; summary of the method: as §2
[9] = system: Influenza A virus; assay: Inhibition of Influenza A virus A/PR/8/34 infected in MDCK cells after 48 hrs by plaque reduction assay; type: functional, organism-based; settings: A/PR/8/34, MDCK; summary of the method: as §2
[10] = system: Human betaherpesvirus 5; assay: Inhibition of HCMV UL54 expressed in baculovirus interaction with UL44 expressed in baculovirus after 1 hr by ELISA
Summary of the method: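 Plates coated with […] purified baculovirus-expressed HCMV UL54, then blocked with 2% BSA/PBS for 1 h. Purified UL44 ([…]) carrying a C-terminal EEF tag was added with compound or DMSO (1% final) for 1 h at 37 °C. Detection used MAb YL1/2 (1 h, 37 °C), then HRP anti-rat antibody and TMB, read at 450 nm. Compounds were tested up to 200 μM.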

[11] = Inhibition of Influenza A virus RdRP infected in human HEK293T cells after 24 hrs by dual luciferase reporter gene assay; type: cell-based; settings: HEK-293T
Summary of the method: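 HEK 293T cells (10^5 per well) were transfected 24 h after seeding with PB1, PB2, PA and NP plasmids (100 ng each), a pol I firefly luciferase reporter (50 ng) and pRL-SV40 Renilla (50 ng), with compound or DMSO. Medium was replaced with compound-containing DMEM at 4 h. Dual luciferase was read at 24 h post-transfection, with DMSO set as 100%. EC50 is mean ± SD, ≥3 experiments in duplicate.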

[12] = system: Influenza B virus; assay: Inhibition of Influenza B virus (B/Lee/40) infected in MDCK cells after 48 hrs by plaque reduction assay; type: functional, organism-based; settings: B/Lee/1940, MDCK; summary of the method: as §2
[13] = Permeability of the compound by PAMPA; type: physicochemical
[14] = Solubility of the compound in D2O at 25 degC after 24 hrs by NMR analysis; type: physicochemical
[15] = system: Liver microsome; assay: Metabolic stability in human liver microsomes after 30 mins by HPLC-MS/MS analysis; type: ADME; settings: 0.5 h
[16] = Metabolic stability in human liver microsomes assessed as compound remaining after 30 mins by HPLC-MS/MS analysis; type: ADME; settings: read-out: Stability

Row | Compound | CC50 at 48 h [1] | CC50 at 24 h [2] | IC50 [3] | EC50 [4] | EC50 [5] | EC50 [6] | EC50 [7] | EC50 [8] | EC50 [9] | inhibition activity call (active/not active) [10] | EC50 [11] | EC50 [12] | permeability [13] | solubility at 24 h [14] | Stability [15] | remaining at 0.5 h [16] | inhibition [10] | IC50 [11]
1 | O=C(Nc1cnn(C23CC4CC(CC(C4)C2)C3)c1)c1cnn2c1NC(c1ccccc1)CC2C(F)(F)F (stereo unspecified) | 20.2 µM | 30.1 µM | > 200 µM | – | – | – | – | – | – | – | – | – | – | – | – | – | – | –
2 | CCC(C)NC(=O)c1ccccc1NC(=O)c1ccc(C)c(S(=O)(=O)Nc2cc(C)ccc2C)c1 (stereo unspecified) | > 250 µM | > 250 µM | 30.5 µM | 17.5 µM | 25 µM | 22.6 µM | 15.9 µM | 29.6 µM | 18.7 µM | inactive | 45.9 µM | 21.8 µM | – | – | – | – | – | –
3 | NC(=O)c1c(NC(=O)c2cnn3c(C(F)(F)F)cc(-c4ccccc4)nc23)sc2c1CCCC2 | > 250 µM | > 250 µM | 120 µM | – | – | – | – | – | > 100 µM | – | 70.5 µM | – | – | – | – | – | – | –
4 | NC(=O)c1c(NC(=O)c2nc3nc(-c4ccccc4)cc(C(F)(F)F)n3n2)sc2c1CCCC2 | > 250 µM | > 250 µM | 7.5 µM | 23.3 µM | 22.9 µM | 20.6 µM | 20 µM | 25.9 µM | 23.7 µM | inactive | 9.2 µM | 33.5 µM | permeable | 2.4 µg/mL (≈ 4.93 µM) | Stable | – | – | –
5 | COc1ccc(-c2cc(C(F)(F)F)n3ncc(C(=O)Nc4sc5c(c4C(N)=O)CCCC5)c3n2)cc1 | 51.3 µM | 40.4 µM | 135 µM | – | – | – | – | – | – | – | – | – | – | – | – | – | – | –
6 | Cc1ccc(C)c(NS(=O)(=O)c2cc(C(=O)Nc3ccccc3C(=O)Nc3ccccc3)ccc2C)c1 | 70.3 µM | > 250 µM | 91.9 µM | – | – | – | – | – | 24.7 µM | – | > 100 µM | – | – | – | – | – | – | –
7 | CCC(C)NC(=O)c1ccccc1NC(=O)c1ccc(C)c(S(=O)(=O)Nc2cccc(NC(=O)c3ccccc3)c2)c1 (stereo unspecified) | > 250 µM | > 250 µM | > 200 µM | – | – | – | – | – | > 100 µM | – | > 100 µM | – | – | – | – | – | – | –
8 | NC(=O)c1c(NC(=O)c2cnn3c(C(F)F)cc(-c4ccccc4)nc23)sc2c1CCC2 | > 250 µM | > 250 µM | – | > 100 µM | 95.5 µM | > 100 µM | > 100 µM | > 100 µM | 75.5 µM | – | 29.5 µM | > 100 µM | – | – | – | 37% | inactive | 31.4 µM
9 | Cn1c(=O)cc2c3c(c(N4CCCCC4)ccc31)C(=O)c1ccccc1-2 | – | – | – | – | – | – | – | – | – | Active | – | – | – | – | – | – | – | –
10 | CCC(C)NC(=O)c1ccccc1NC(=O)c1cccc(S(=O)(=O)Nc2ccc(O)cc2)c1 (stereo unspecified) | > 250 µM | > 250 µM | > 200 µM | – | – | – | – | – | > 100 µM | – | 82.6 µM | – | – | – | – | – | – | –
11 | O=C(Nc1ccccc1Cl)c1ccc2c(c1)C1C3CCC(C3)C1C(c1ccccc1)N2 (stereo unspecified) | > 250 µM | > 250 µM | > 200 µM | – | – | – | – | – | > 100 µM | – | > 100 µM | – | – | – | – | – | – | –
12 | NC(=O)c1c(NC(=O)c2cnn3c(C(F)(F)F)cc(-c4ccccc4)nc23)sc2c1CCC2 | > 250 µM | > 250 µM | 44.8 µM | – | – | – | – | – | 57 µM | – | 27.5 µM | – | – | – | – | – | – | –
13 | NC(=O)c1c(NC(=O)c2cccnc2)sc2c1CCCC2 | 45.2 µM | > 250 µM | > 200 µM | – | – | – | – | – | – | – | – | – | – | – | – | – | – | –
14 | O=C(Nc1ccc2c(c1)CCC2)c1cnn2c(C(F)(F)F)cc(-c3cccs3)nc12 | 18.3 µM | 12.4 µM | 35.1 µM | – | – | – | – | – | – | – | – | – | – | – | – | – | – | –
15 | NC(=O)c1c(NC(=O)c2cnn3c(C(F)F)cc(-c4ccccc4)nc23)sc2c1CCCC2 | > 250 µM | > 250 µM | 91.2 µM | – | – | – | – | – | 66 µM | – | 94.2 µM | – | – | – | – | – | – | –
16 | COC(=O)C1=C(N)N(c2cccc(Cl)c2C)C2=C(C(=O)CCC2)C1c1ccc2c(c1)OCO2 (stereo unspecified) | – | – | 30.4 µM | – | – | – | – | – | – | – | 18.5 µM | – | – | – | – | – | – | –
17 | CCC(C)NC(=O)c1ccccc1NC(=O)c1cccc(S(=O)(=O)Nc2ccccc2)c1 (stereo unspecified) | > 250 µM | > 250 µM | 9.2 µM | 22.5 µM | 43 µM | 37.6 µM | 23.5 µM | 26.3 µM | 30.5 µM | inactive | 17.2 µM | 25.5 µM | permeable | 1 µg/mL (≈ 2.21 µM) | – | 50% | – | –
18 | CCC(C)NC(=O)c1ccccc1NC(=O)c1cccc(S(=O)(=O)Nc2cc(C)ccc2C)c1 (stereo unspecified) | > 250 µM | > 250 µM | 84 µM | 16.5 µM | 22.1 µM | 16.7 µM | 10.8 µM | 19.8 µM | 35.2 µM | inactive | 25.7 µM | 15.5 µM | – | – | – | – | – | –
19 | Cc1ccc(-c2cc(C(F)(F)F)n3ncc(C(=O)Nc4sc5c(c4C(N)=O)CCCC5)c3n2)cc1 | > 250 µM | > 250 µM | 43 µM | – | – | – | – | – | 101 µM | – | 63 µM | – | – | – | – | – | – | –
20 | NC(=O)c1ncn([C@@H]2O[C@H](CO)[C@@H](O)[C@H]2O)n1 [RIBAVIRIN] | > 250 µM | > 250 µM | – | – | – | – | – | – | 15.6 µM | – | 24.9 µM | – | – | – | – | – | – | –
